Experiments:
[1] = Inhibition of dihydrofolate reductase DHFR in Pneumocystis carinii.
Procedure, shortened: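 Spectrophotometric DHFR assay following enzymatic reduction of dihydrofolate to tetrahydrofolate with NADPH cofactor. 1 mL mixture in phosphate buffer (40.7 mM, pH 7.4) containing NADPH (0.117 mM), dihydrofolate (0.092 mM), 2-mercaptoethanol (8.9 mM) and 0.018 units DHFR. IC50 is the drug concentration that halves the reduction rate relative to control.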

[2] = target: T1, Bifunctional dihydrofolate reductase-thymidylate synthase (Toxoplasma gondii, UniProt Q07422); test: Inhibitory activity against dihydrofolate reductase DHFR in Toxoplasma gondii.
T1 sequence (Q07422 whole entry): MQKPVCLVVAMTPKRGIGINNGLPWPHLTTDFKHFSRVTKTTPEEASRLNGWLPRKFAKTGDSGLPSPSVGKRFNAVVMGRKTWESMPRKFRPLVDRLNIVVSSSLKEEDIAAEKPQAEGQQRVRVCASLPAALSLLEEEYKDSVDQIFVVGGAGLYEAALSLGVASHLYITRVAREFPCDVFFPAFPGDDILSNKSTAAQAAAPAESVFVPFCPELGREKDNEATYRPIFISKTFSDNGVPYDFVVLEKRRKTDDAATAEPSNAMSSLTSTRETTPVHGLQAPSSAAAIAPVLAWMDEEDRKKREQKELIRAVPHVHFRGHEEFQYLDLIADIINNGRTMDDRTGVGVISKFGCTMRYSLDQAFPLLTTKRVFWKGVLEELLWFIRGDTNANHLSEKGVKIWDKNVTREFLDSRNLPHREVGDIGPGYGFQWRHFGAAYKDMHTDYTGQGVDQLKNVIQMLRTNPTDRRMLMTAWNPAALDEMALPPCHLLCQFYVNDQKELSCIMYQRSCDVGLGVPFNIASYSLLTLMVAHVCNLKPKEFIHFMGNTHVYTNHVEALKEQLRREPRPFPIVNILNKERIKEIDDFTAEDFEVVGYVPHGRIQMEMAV

Dihydrofolate reductase [3] = target: T2, Dihydrofolate reductase (Mycobacterium avium, UniProt O30463); test: Inhibitory activity against dihydrofolate reductase DHFR in Mycobacterium avium
T2 sequence (O30463 whole entry): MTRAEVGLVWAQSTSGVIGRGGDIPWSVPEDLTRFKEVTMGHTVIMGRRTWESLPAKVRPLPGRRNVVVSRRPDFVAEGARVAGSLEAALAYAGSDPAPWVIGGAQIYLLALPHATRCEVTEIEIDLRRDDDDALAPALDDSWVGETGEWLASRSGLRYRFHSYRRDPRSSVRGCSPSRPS

Dihydrofolate reductase [4] = target: T3, Dihydrofolate reductase (Rattus norvegicus, UniProt Q920D2); test: Inhibitory activity against dihydrofolate reductase DHFR in rat liver
T3 sequence (Q920D2 whole entry): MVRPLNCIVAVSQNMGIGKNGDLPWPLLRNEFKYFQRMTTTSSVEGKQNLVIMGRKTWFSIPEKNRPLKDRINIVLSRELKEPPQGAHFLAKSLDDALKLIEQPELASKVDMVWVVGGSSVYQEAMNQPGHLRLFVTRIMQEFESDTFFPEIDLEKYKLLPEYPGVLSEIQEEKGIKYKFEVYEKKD

[5] = Selectivity ratio of IC50(rat liver)/IC50(Mycobacterium avium)

Row | Compound | IC50 [1] [µM] | IC50 [2] [µM] | IC50 (Dihydrofolate reductase [3]) [µM] | IC50 (Dihydrofolate reductase [4]) [µM] | Selectivity ratio [5]
1 | CCc1nc(N)nc(N)c1-c1ccc(Cl)c(/N=N/N(CCOC(C)=O)Cc2cc(OC)cc(OC)c2)c1 | 0.86 | 0.378 | 4.36 | 0.845 | 0.19
2 | CCc1nc(N)nc(N)c1-c1ccc(Cl)c(/N=N/N(CCOC(C)=O)Cc2ccc(C(F)(F)F)cc2)c1 | 1.35 | 2.54 |  | 6.62 | 
3 | CCc1nc(N)nc(N)c1-c1ccc(Cl)c(/N=N/N(CCOC(C)=O)Cc2cccc(Cl)c2)c1 | 0.58 | 1.16 |  | 1.29 | 
4 | CCc1nc(N)nc(N)c1-c1ccc(Cl)c(/N=N/N(CCOC(C)=O)Cc2cccc3ccccc23)c1 | 0.053 | 0.2 |  | 0.28 | 
5 | CCc1nc(N)nc(N)c1-c1ccc(Cl)c(/N=N/N(CCOC(C)=O)Cc2ccc3ccccc3c2)c1 | 0.59 | 1.05 |  | 0.62 | 
6 | CCc1nc(N)nc(N)c1-c1ccc(Cl)c(/N=N/N(CCOC(C)=O)Cc2ccc(OC)c(OC)c2)c1 | 1.4 | 0.08 |  | 0.39 | 
7 | CCC(=O)OCCN(Cc1ccccc1)/N=N/c1cc(-c2c(N)nc(N)nc2CC)ccc1Cl | 1.3 | 0.7 |  | 3.3 | 
8 | CCc1nc(N)nc(N)c1-c1ccc(Cl)c(/N=N/N(CCOC(=O)C(C)C)Cc2ccccc2)c1 | 1.2 | 0.66 |  | 3.7 | 
9 | CCc1nc(N)nc(N)c1-c1ccc(Cl)c(/N=N/N(CCOC(C)=O)Cc2ccc(OC)cc2)c1 |  | 0.44 |  | 2.1 | 
10 | CCc1nc(N)nc(N)c1-c1ccc(Cl)c(/N=N/N(CCOC(C)=O)Cc2ccc([N+](=O)[O-])cc2)c1 | 1.21 | 0.85 | 5.34 | 3.33 | 0.62
11 | CCc1nc(N)nc(N)c1-c1ccc(Cl)c(/N=N/N(CCOC(C)=O)Cc2cccc(C)c2)c1 | 5.29 | 5.39 | 25.2 | 5.8 | 0.23
12 | CCc1nc(N)nc(N)c1-c1ccc(Cl)c(/N=N/N(CCOC(C)=O)Cc2cccc(F)c2)c1 | 2.22 | 1.25 | 4.07 | 3.87 | 0.95
13 | CCc1nc(N)nc(N)c1-c1ccc(Cl)c(/N=N/N(CCO)CCc2ccccc2)c1 | 0.48 | 1.79 | 5.42 | 4.67 | 0.86
14 | CCc1nc(N)nc(N)c1-c1ccc(Cl)c(/N=N/N(CCOC(C)=O)Cc2ccc(C)cc2)c1 | 1.7 | 0.63 | 4.43 | 3.85 | 0.87
15 | CCc1nc(N)nc(N)c1-c1ccc(Cl)c(/N=N/N(CCO)Cc2ccccc2)c1 | 0.26 |  |  |  | 
16 | CCc1nc(N)nc(N)c1-c1ccc(Cl)c(/N=N/N(CCCO)Cc2ccccc2)c1 | 0.68 | 2.01 | 3.9 | 7.35 | 1.88
17 | CCc1nc(N)nc(N)c1-c1ccc(Cl)c(/N=N/N(CCOC(C)=O)Cc2cc(OC)c(OC)c(OC)c2)c1 | 1.5 | 0.07 |  | 0.45 | 
18 | CCc1nc(N)nc(N)c1-c1ccc(Cl)c(/N=N/N(CCOC(C)=O)Cc2ccncc2)c1 | 3.46 | 0.64 | 2.03 | 6.19 | 3.05
19 | CCc1nc(N)nc(N)c1-c1ccc(Cl)c(/N=N/N(CCO)[C@@H](C)c2ccccc2)c1 | 1.26 | 2.7 |  | 6.51 | 
20 | CCc1nc(N)nc(N)c1-c1ccc(Cl)cc1 [PYRIMETHAMINE] | 3.65 |  |  |  | 
21 | CCc1nc(N)nc(N)c1-c1ccc(Cl)c(/N=N/N(CCOC(C)=O)Cc2ccccc2F)c1 | 92 | 7.8 |  | 14.9 | 
22 | CCc1nc(N)nc(N)c1-c1ccc(Cl)c(/N=N/N(CCOC(C)=O)Cc2ccccc2Cl)c1 | 4.7 | 6.1 |  | 8.4 | 
23 | CCc1nc(N)nc(N)c1-c1ccc(Cl)c(/N=N/N(CCOC(C)=O)Cc2ccccc2C)c1 | 11.1 | 0.83 | 24.5 | 11.2 | 
24 | CCc1nc(N)nc(N)c1-c1ccc(Cl)c(/N=N/N(CCOC(=O)c2ccccc2)Cc2ccccc2)c1 | 0.85 | 0.22 |  | 0.69 | 
25 | CCc1nc(N)nc(N)c1-c1ccc(Cl)c(/N=N/N(CCOC(C)=O)Cc2ccc(Cl)cc2)c1 | 0.94 | 0.8 |  | 1.8 | 
26 | CCc1nc(N)nc(N)c1-c1ccc(Cl)c(/N=N/N(CCOC(C)=O)Cc2ccc(F)cc2)c1 | 1.91 | 4.4 | 7.46 | 3.83 | 0.51
27 | CCc1nc(N)nc(N)c1-c1ccc(Cl)c(/N=N/N(CCO)[C@H](C)c2ccccc2)c1 | 1.09 | 1.47 |  | 6.44 | 
28 | CCc1nc(N)nc(N)c1-c1ccc(Cl)c(/N=N/N(CCOC(C)=O)Cc2cccc([N+](=O)[O-])c2)c1 | 1.3 | 0.83 | 3.69 | 1.61 | 0.44
29 | CCc1nc(N)nc(N)c1-c1ccc(Cl)c(/N=N/N(C)C)c1 | 2.8 |  |  |  | 

Source: ChEMBL document CHEMBL1134547 (J Med Chem, 2001)
